For assay [1], the species on record is Rattus norvegicus. The assay can be described thus: In vitro inhibition of [3H]5-HT uptake in rat brain (minus pons, medulla oblongata and cerebellum) homogenates. The format is functional.
The species entered for assay [2] is Rattus norvegicus. The assay can be described thus: In vitro inhibition of [3H]NE uptake in rat occipital lobe (plus temporal cortex) homogenates. It is filed as functional.
The species entered for a further assay is Mus musculus. Put plainly: Antagonism of methyl phenidate-induced gnawing behavior in mice. It is filed as functional. The method, boiled down:
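Test compound given ip (or sc) 2 h before methyl phenidate (60 mg/kg); mice housed in pairs on corrugated cardboard in gnawing cages, 5–9 pairs per dose.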

For another assay, the target named is D(1A) dopamine receptor (Rattus norvegicus, UniProt P18901). Put plainly: Binding affinity for dopamine receptor D1, activity is expressed as IC50 values.
The species entered for assay [3] is Rattus norvegicus. The assay can be described thus: Cataleptogenic effect in rats. It is filed as functional. The method, boiled down: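 Rats scored on a vertical wire grid hourly 1–6 h after dosing; catalepsy counted when immobility lasted at least 15 s.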
The species entered for assay [4] is Rattus norvegicus. The assay can be described thus: In vitro inhibition of [3H]dopamine uptake in rat corpus striatum homogenates. It is filed as functional.
Assay [5] has as its target 5-hydroxytryptamine receptor 2A (Rattus norvegicus, UniProt P14842). The assay can be described thus: Binding affinity for 5-hydroxytryptamine 2A receptor, activity is expressed as IC50 values.
The next assay addresses D(2) dopamine receptor (Rattus norvegicus, UniProt P61169). Put plainly: Binding affinity against dopamine receptor D2.
[6] abbreviates: Rattus norvegicus, read-out: ED50.

Structures are written as SMILES.

Chain of 5-hydroxytryptamine receptor 2A (P14842 whole entry): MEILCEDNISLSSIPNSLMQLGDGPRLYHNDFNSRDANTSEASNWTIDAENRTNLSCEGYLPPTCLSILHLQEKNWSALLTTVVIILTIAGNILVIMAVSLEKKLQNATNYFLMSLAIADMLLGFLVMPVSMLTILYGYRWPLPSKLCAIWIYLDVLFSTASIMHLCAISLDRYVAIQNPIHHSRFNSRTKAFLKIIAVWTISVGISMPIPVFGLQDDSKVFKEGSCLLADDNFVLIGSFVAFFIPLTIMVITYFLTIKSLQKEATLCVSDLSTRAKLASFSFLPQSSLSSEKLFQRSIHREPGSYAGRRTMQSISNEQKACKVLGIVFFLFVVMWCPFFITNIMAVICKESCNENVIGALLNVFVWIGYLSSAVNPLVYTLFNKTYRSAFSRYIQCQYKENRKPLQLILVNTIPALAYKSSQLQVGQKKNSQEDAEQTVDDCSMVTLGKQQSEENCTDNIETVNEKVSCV
Chain of D(2) dopamine receptor (P61169 whole entry): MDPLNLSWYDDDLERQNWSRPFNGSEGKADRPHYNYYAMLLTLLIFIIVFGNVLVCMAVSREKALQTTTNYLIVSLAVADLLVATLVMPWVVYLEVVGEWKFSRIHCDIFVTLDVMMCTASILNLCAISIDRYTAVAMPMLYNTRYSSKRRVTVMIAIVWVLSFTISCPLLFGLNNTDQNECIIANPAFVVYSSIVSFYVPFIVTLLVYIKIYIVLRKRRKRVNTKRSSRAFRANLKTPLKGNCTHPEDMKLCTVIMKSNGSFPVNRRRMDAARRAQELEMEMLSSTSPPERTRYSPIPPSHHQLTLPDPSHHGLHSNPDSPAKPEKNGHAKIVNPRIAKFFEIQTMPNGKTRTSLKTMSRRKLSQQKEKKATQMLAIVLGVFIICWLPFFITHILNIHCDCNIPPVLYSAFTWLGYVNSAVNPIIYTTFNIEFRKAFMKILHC
Chain of D(1A) dopamine receptor (P18901 whole entry): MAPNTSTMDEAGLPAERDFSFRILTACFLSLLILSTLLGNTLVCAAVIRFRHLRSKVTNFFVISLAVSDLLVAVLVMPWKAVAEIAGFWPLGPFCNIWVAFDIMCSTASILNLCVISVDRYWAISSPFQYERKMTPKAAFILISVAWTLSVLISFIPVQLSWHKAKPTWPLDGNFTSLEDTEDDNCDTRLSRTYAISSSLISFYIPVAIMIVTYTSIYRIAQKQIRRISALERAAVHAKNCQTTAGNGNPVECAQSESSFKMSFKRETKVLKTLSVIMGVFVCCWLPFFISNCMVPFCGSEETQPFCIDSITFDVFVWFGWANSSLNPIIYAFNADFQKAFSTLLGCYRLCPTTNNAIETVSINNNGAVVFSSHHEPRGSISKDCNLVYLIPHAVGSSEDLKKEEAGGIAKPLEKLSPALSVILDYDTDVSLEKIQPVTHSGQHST

As a reminder, the IC50 is the concentration that inhibits the measured activity by half. As for `CN1CCN(C2CC(c3ccc(F)cc3)c3ccc(Cl)cc32)CC1(C)C` (stereo in doubt; (-)-28), the IC50 in the assay listed under Rattus norvegicus [1] was 7200 nM; in the assay filed under Rattus norvegicus [2], 6500 nM; at D(1A) dopamine receptor, 0.68 nM; in the assay listed under Rattus norvegicus [4], 3200 nM; in assay [5] it was 1.1 nM. Also, the ED50 in the assay filed under Mus musculus (Mus musculus, read-out: ED50) stood at 0.48 µmol/kg; in the assay filed under Rattus norvegicus [3] it was 9.8 µM/kg.

For `CN1CCN(C2CC(c3ccc(Cl)cc3)c3ccc(Cl)cc32)CC1(C)C` (centres undefined), in the assay listed under Mus musculus (Mus musculus, read-out: ED50), the ED50 is over 69 µmol/kg. Further, the IC50 was 34 nM at D(1A) dopamine receptor, 63 nM on D(2) dopamine receptor and 32 nM in assay [5].

In the case of `CN1CCN(C2CC(c3ccc(F)cc3)c3ccc(F)cc32)CC1(C)C` (stereo in doubt; (+)-40), the IC50 in the assay filed under Rattus norvegicus [1] turned out to be 3700 nM; in the assay filed under Rattus norvegicus [2], 20 nM; at D(1A) dopamine receptor, 88 nM; in the assay filed under Rattus norvegicus [4], 7.1 nM; at D(2) dopamine receptor, 1500 nM; in assay [5] it was 360 nM.

On to `CC1(C)CN(C2CC(c3ccsc3)c3ccc(Cl)cc32)CCN1` (stereo in doubt; (+)-54), for which the IC50 in the assay listed under Rattus norvegicus [1] is 2000 nM; in the assay listed under Rattus norvegicus [2], 73 nM; on D(1A) dopamine receptor, 440 nM; in the assay filed under Rattus norvegicus [4] it was 27 nM; at D(2) dopamine receptor, 6700 nM; in assay [5], 1100 nM.

For `CN1CCN(C2CC(c3ccc(F)cc3)c3ccc(Cl)cc32)CC1(C)C` (stereo in doubt; 28), the ED50 is 0.65 µM/kg in the assay filed under Mus musculus and 25 µM/kg in the assay filed under Rattus norvegicus [3]. The IC50 on D(1A) dopamine receptor came to 1.3 nM; in assay [5], 2.1 nM.

On to `CC(C)N1CCN(C2CC(c3ccc(F)cc3)c3ccc(Cl)cc32)CC1(C)C` (single isomer, unassigned; (-)), for which the IC50 in the assay listed under Rattus norvegicus [1] (Rattus norvegicus) came to 3500 nM; in the assay filed under Rattus norvegicus [2], 5600 nM; at D(1A) dopamine receptor it was 0.66 nM; in the assay filed under Rattus norvegicus [4], 1300 nM. Further, the values for the ED50 in the assay listed under Mus musculus and in the assay listed under Rattus norvegicus [3] were 0.76 µM/kg and 7.1 µM/kg, respectively.

On to `CN1CCN(C2CC(c3ccc(F)cc3)c3ccccc32)CC1(C)C` (stereo in doubt; 39), for which the ED50 in the assay listed under Mus musculus (Mus musculus, read-out: ED50) was 12 µmol/kg; in the assay filed under Rattus norvegicus [3] (setting [6]), over 70 µmol/kg. For the same compound, the IC50 at D(1A) dopamine receptor was 3 nM; at D(2) dopamine receptor, 29 nM; in assay [5], 5.1 nM.

With `CC1(C)CN(C2CC(c3ccc(F)cc3)c3ccc(C(F)(F)F)cc32)CCN1` (centres undefined), the ED50 in the assay listed under Mus musculus (Mus musculus, read-out: ED50) was 2.7 µmol/kg; in the assay filed under Rattus norvegicus [3] (setting [6]), over 51 µmol/kg. The compound also showed an IC50 in assay [5] of 7.5 nM.

For `CN1CCN(C2CC(c3ccccc3)c3ccc(Cl)cc32)CC1(C)C` (stereo in doubt; (+)-38), the IC50 in the assay filed under Rattus norvegicus [1] (Rattus norvegicus) worked out at 5300 nM; in the assay listed under Rattus norvegicus [2], 26 nM; on D(1A) dopamine receptor, 15 nM; in the assay listed under Rattus norvegicus [4], 7.5 nM; on D(2) dopamine receptor, 260 nM; in assay [5], 68 nM.

Turning to `CN1CCN(C2CC(c3ccc(F)cc3)c3ccccc32)CC1(C)C` (single isomer, unassigned; (+)), the IC50 in the assay listed under Rattus norvegicus [1] (Rattus norvegicus) came out at 5200 nM; in the assay filed under Rattus norvegicus [2] it was 76 nM; on D(1A) dopamine receptor, 250 nM; in the assay listed under Rattus norvegicus [4], 25 nM; on D(2) dopamine receptor, 4900 nM; in assay [5], 650 nM.

Regarding `CC1(C)CN(C2CC(c3ccc(F)cc3)c3ccc(Cl)cc32)CCN1` (single isomer, unassigned; (+)), the IC50 in the assay filed under Rattus norvegicus [1] was over 100 nM; in the assay filed under Rattus norvegicus [2] it was 290 nM; on D(1A) dopamine receptor, 1100 nM; in the assay filed under Rattus norvegicus [4], 29 nM; at D(2) dopamine receptor, 12000 nM; in assay [5] it was 3600 nM.

(Values after ChEMBL document CHEMBL1128174, “Enhanced D1 affinity in a series of piperazine ring substituted 1-piperazino-3-arylindans with potential atypical antipsychotic activity” (J Med Chem, 1995).)
